Measurements from paper PMC11831733 (RSC Advances, 2025).
Converted amounts (≈) assume the structure as drawn.

How the values were obtained:
[1] = Cytotoxicity, resazurin microplate assay; assay type: cell-based; conditions: human, NCI-H187 cells (human small-cell lung cancer, ATCC CRL-5804)
Procedure, shortened: (§1)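 Test compound and cell suspension were combined in triplicate wells and kept at 37 °C in humidified 5% CO2 for 3 d (MCF-7) or 5 d (NCI-H187). A 62.6 μg mL−1 resazurin solution was then added, followed by 4 h at 37 °C. Fluorescence was read bottom-mode at excitation 530 nm and emission 590 nm, and the blank was subtracted.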

[2] = Cytotoxicity, resazurin microplate assay; assay type: cell-based; conditions: human, MCF-7 cells (human breast cancer, ATCC HTC-22)
Procedure, shortened: as §1

[3] = system: A. brassicicola (BCC 42724); assay: microbe, parasite or virus in culture; assay type: cell-based; conditions: Alternaria brassicicola, read-out: Anti-phytopathogenic fungal (MIC, μM) A. brassicicola
C. acutatum (BCC 58146) = assay: microbe, parasite or virus in culture; assay type: cell-based; conditions: Colletotrichum acutatum, read-out: Anti-phytopathogenic fungal (MIC, μM) C. acutatum
[4] = system: Vero cells (African green monkey kidney fibroblast); assay: in vitro; assay type: cell-based; conditions: read-out: Cytotoxicity (IC50, μM) Vero
in vitro = assay type: cell-based, African green monkey; conditions: African green monkey, Cytotoxicity (IC50, μM) Vero
[5] = system: all cell lines tested (Plasmodium falciparum, mammalian, and fungal); assay: Antiproliferative activity over all cell lines tested; assay type: cell-based; conditions: P. falciparum, mammalian and fungal cells

| SMILES | IC50 at 5 d [1] [µM] | IC50 at 3 d [2] [µM] | MIC [3] [µM] | MIC (C. acutatum (BCC 58146)) [µM] | IC50 [4] [µM] | IC50 at 4 d (in vitro) [µM] | antiproliferative activity profile (in words) [5] |
| --- | --- | --- | --- | --- | --- | --- | --- |
| COc1cccc2c1C(=O)c1c(O)c3c(c(O)c1C2=O)C[C@@](O)(C(=O)CO)C[C@@H]3O[C@H]1C[C@H](N)[C@H](O)[C@H](C)O1 [Doxorubicin, reference compound] | 0.2 | 11.9 |  |  |  |  |  |
| COc1cc(O)c2c(=O)c3c(O)cc(C)cc3oc2c1O [Compound 1, 1,5,8-trihydroxy-6-methoxy-3-methylxanthone] | 19 | > 174 | > 174 | > 174 | 58.9 | 58.9 | active only against mammalian cell lines |
| COc1cc2oc3cc(C)cc(O)c3c(=O)c2c(C)c1O [Compound 3, 1,7-dihydroxy-6-methoxy-3,8-dimethylxanthone] | > 175 | > 175 | > 175 | > 175 |  | > 175 |  |
| C[C@@H]1[C@H](O)[C@@H](C)/C=C/C=C/C=C/C=C/C=C/C=C/C=C/[C@H](O[C@@H]2O[C@H](C)[C@@H](O)[C@H](N)[C@@H]2O)C[C@@H]2O[C@](O)(C[C@@H](O)C[C@@H](O)[C@H](O)CC[C@@H](O)C[C@@H](O)CC(=O)O[C@H]1C)C[C@H](O)[C@H]2C(=O)O [Amphotericin B, reference compound] |  |  | 1.7 (≈ 1.57 µg/mL) | 3.4 (≈ 3.14 µg/mL) |  |  |  |
| O=C(O)CCC(=O)OCCc1ccccc1 [Compound 7, 4-oxo-4-phenethoxybutanoic acid] | > 225 | > 225 | > 225 | > 225 |  | > 225 |  |
| CCC(=O)c1cc(OC)cc2oc3cc(C)cc(O)c3c(=O)c12 [Compound 4, 1-hydroxy-6-methoxy-3-methyl-8-propionylxanthone] | > 160 | 42.5 | > 160 | > 160 |  | > 160 | active only against mammalian cell lines |
| COc1cc(O)c2c(=O)c3c(O)cc(C)cc3oc2c1OC [Compound 2, 1,8-dihydroxy-5,6-dimethoxy-3-methylxanthone] | > 165 | > 165 | > 165 | > 165 |  | > 165 |  |
